Screens as filed in PubChem BioAssay.
TAAR1 ag = human TAAR1 agonists, primary screen, Fluo-8 calcium fluorescence, CHO RD-HGA16 cells. activation, % at 3 µM. vehicle wells 0%, saturating PEA agonist 100%. hit rate 0.99% among 360,000;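 active means activation above the mean activation of all test compounds in the run plus 3 SD, cut at about 38% in these data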
Target sequence (Q96RJ0 whole entry, looked up): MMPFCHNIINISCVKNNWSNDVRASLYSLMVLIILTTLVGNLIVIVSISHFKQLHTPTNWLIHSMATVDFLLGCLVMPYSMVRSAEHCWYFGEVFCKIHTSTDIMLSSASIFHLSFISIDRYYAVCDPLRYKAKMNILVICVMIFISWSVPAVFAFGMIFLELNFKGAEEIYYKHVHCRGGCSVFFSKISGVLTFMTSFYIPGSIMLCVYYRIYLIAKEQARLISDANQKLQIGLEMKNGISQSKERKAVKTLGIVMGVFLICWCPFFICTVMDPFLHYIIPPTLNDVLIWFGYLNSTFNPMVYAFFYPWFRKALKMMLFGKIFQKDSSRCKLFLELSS
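Test system: RD-HGA16 (CHO) cells co-expressing Gα16 and hTAAR1 | Doses: Single dose, 3 µM | Schedule: 17-24 h seeding, 75 min 37 °C dye, 30 min RT | Evaluation: % activation from peak over basal fluorescence ratio, DMSO-to-PEA scaled | Technique: Kinetic Fluo-8 calcium fluorescence | Benchmarks: Low control DMSO, high control PEA (EC100)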
OX1R antag-1 = antagonists of human orexin 1 receptor (OX1R). Orexin/Hypocretin receptor type 1 (Homo sapiens), O43613. OX1R-expressing cells, FRET antagonist read-out. inhibition, % at 6.6 µM. hit rate 1.8% among 330,000. AID 485270, 2010; in the data active means inhibition mostly above about 38%, no sharp cut-off; inactive means mostly below about 40%
OX1R antag-2 = OX1R (HCRTR1) antagonists, primary screen, fluorescence, CHO/OX1R cells, Fluo-8 calcium, orexin A. Orexin/Hypocretin receptor type 1 (Homo sapiens), O43613. Fluo-8 calcium fluorescence. hit rate 0.43% among 330,000. AID 434989, 2010. inhibition, % at 5 µM;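 active means inhibition above its plate's threshold, mean inhibition of all tested compounds on the plate plus 3 SD, cut at about 37% in these data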
CHO parental Ca = ATP-evoked calcium signal inhibitors, parental CHO, primary screen, counter-screen for OX1R antagonist project, cell-based, fluorescence, Fluo-8 calcium dye. hit rate 0.63% among 330,000. AID 463079, 2010. parental CHO-K1, ATP-induced calcium, Fluo-8 fluorescence. inhibition, % at 5.6 µM;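 active means inhibition above that plate's mean sample inhibition plus 3 SD, cut at about 26% in these data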
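Assay system: untransfected parental CHO cell line. Also added: ATP agonist challenge. Dosing: one dose, 5.6 µM nominal. Measured by: Fluo-8 fluorescence. Read-out: % inhibition. Benchmarks: ATP wells versus no-ATP DMSO wells. Repeats: no replicates.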
GalR3 antagonist = GalR3 antagonists in HEK293 cells, primary screen, cell-based, fluorescence readout; HEK293 GalR3-CNG cAMP membrane potential fluorescence; galR3 body fused to GalR1 C-terminus; hit rate 0.44% among 360,000; inhibition, % at 3 µM; AID 651719, 2012;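 active means inhibition above the screen-wide average plus 3 SD, cut at about 13% in these data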;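 further: forskolin and galanin both at EC90 stimulate the cells; cAMP rise reported by CNG channel membrane potential dye signal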
Target sequence (O60755 1-299 limits assumed): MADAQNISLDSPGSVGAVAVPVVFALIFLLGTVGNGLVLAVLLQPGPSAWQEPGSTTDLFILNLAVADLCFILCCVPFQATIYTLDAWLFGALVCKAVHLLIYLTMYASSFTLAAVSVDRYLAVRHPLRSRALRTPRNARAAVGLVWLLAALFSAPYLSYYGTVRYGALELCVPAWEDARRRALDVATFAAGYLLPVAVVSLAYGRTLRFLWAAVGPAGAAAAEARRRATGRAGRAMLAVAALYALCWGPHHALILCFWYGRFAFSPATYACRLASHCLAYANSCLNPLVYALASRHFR
TAAR1 antag = human TAAR1 antagonists, primary screen, Fluo-8 calcium fluorescence, CHO RD-HGA16 cells | hit rate 1.5% among 360,000 | inhibition, % at 3 µM | Trace amine-associated receptor 1 (Homo sapiens), Q96RJ0 | AID 624466, 2012 | antagonist;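 active means inhibition above a per-plate cutoff, the mean inhibition of test compounds on that plate plus 3 SD, cut at about 49% in these data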
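System: CHO RD-HGA16 cells bearing hTAAR1. Reagent: EC80 β-phenethylamine stimulus. Schedule: seeding 17-24 h prior, 75-min 37 °C, 30-min RT dye loading. Signal: Fluo-8 intracellular calcium dye fluorescence, real-time kinetic reads. Read-out: % inhibition from peak post-agonist over basal fluorescence ratio. Benchmarks: vehicle wells and EC80 agonist wells. Replicates: n of 1.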
nonsel antag count = nonselective antagonists in TAAR1 counter-screen cells, counter-screen for hTAAR1 antagonist project, cell-based, fluorescence, calcium; shares compounds with TAAR1 antag; counterscreen cell line, antagonist mode; inhibition, % at 3 µM; hit rate 77% among 2,400; AID 651780, 2012; in the data active means inhibition above about 22%;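 further: CHO-Ga16 host cells stimulated with ATP at an EC80 level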
TAAR1 antag conf = human TAAR1 antagonists, retest of hits, confirmation, cell-based, fluorescence; hit rate 40% among 2,400; inhibition, % at 3 µM; TAAR1-expressing cells, fluorescence antagonist read-out; shares compounds with TAAR1 antag; in the data active means inhibition above about 49%;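 further: CHO-Ga16 host cells challenged with agonist PEA near its EC80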
Ga16 ag counter = calcium activation in Ga16-expressing cells, counter-screen for TAAR1 antagonist project, cell-based, fluorescence; activation, % at 3 µM; agonist counterscreen; hit rate 18% among 2,400; AID 651953, 2012; shares compounds with TAAR1 antag; in the data active means activation above about 12%
TAAR1 ag count = TAAR1 activation by candidate antagonists – cell-based, fluorescence, counter-screen for TAAR1 antagonist project; shares compounds with TAAR1 antag; activation, % at 3 µM; hTAAR1 cell line, agonist mode; AID 651955, 2012; hit rate 2% among 2,400; in the data active means activation above about 37%;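 further: CHO cells stably expressing TAAR1 with calcium dye readout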
A number is an active result; - = inactive; . = not tested or not shown. Compounds with a hit are over-represented: about 4.3% of the library has one in this group of screens.

SMILES	TAAR1 ag	OX1R antag-1	OX1R antag-2	CHO parental Ca	GalR3 antagonist	TAAR1 antag	nonsel antag count	TAAR1 antag conf	Ga16 ag counter	TAAR1 ag count
Cc1ccccc1-c1nc(P(=O)(c2ccccc2)c2ccccc2)c(N2CCOCC2)o1	-	-	-	-	-	-	.	.	.	.
CNc1ccc(-c2ccccc2CO)cn1	-	.	.	.	-	-	.	.	.	.
CCN(CC)S(=O)(=O)c1cc(NC(=O)c2ccc3c(c2)NC(=O)C(C)S3)ccc1C (stereo not drawn)	-	-	-	-	-	73.4	41.3	51.9	12.7	-
CC(C)(C)C(=O)NCC12C=CC(O1)C1C(=O)N(c3ccccc3)C(=O)C12 (stereo not drawn)	-	-	-	-	-	-	.	.	.	.
CC(C)(C)c1ccc(OCC(O)CN(CCO)CC(O)Cn2ccc3ccccc32)cc1 (stereo not drawn)	-	-	-	-	-	-	.	.	.	.
CN(C)S(=O)(=O)c1cccc(NC(=O)c2cccc(S(=O)(=O)N3CCc4ccccc43)c2)c1	-	-	-	-	-	-	.	.	.	.
O=C(CCn1c(=O)oc2ccccc21)N(Cc1ccccc1)c1ccccc1	-	-	-	-	.	69.5	23.3	49.8	-	-
C=CCn1c(NC(=O)c2ccc(C)cc2)nc2ccccc21	-	-	-	-	-	-	.	.	.	.
O=C(NCc1ccc(F)cc1)C(c1ccccc1)N(C(=O)c1csnn1)c1ccccc1 (stereo not drawn)	-	-	-	-	-	59.4	29.3	58.8	18.8	-
COc1ccc(-c2csc(NC(=S)NC(=O)c3cccs3)n2)cc1Br	-	-	-	-	-	-	.	.	.	.
CCOC1=C(C#N)CC2(CC1)c1ccccc1-c1ccccc12	-	.	.	.	-	70.6	23.9	-	-	-
CCOc1ccc(/C=C(\C#N)C(=O)c2c(C)[nH]c3ccccc23)cc1OC	-	-	-	-	-	57.9	-	-	-	-
CC1(C(=O)NS(=O)(=O)C2CC2)CCCN(C(=O)c2ccc(F)cc2Cl)C1 (stereo not drawn)	-	.	.	.	-	-	.	.	.	.
Cc1cccc(/C=N/NC(=O)c2ccccc2OCc2cccc(Br)c2)n1	-	-	-	-	-	64.1	22.3	-	-	-
Cc1cc(C)cc(OCC(=O)NNC(=S)NC(=O)C2CC2)c1	-	-	-	-	-	-	.	.	.	.
C/C(=N\NC(=O)c1ccccc1OCCOc1ccccc1)c1ccccc1F	-	.	.	.	-	60.3	-	-	-	-
O=C(OCC(=O)N1CCCc2ccccc21)c1cccc(S(=O)(=O)N2CCOCC2)c1	-	-	-	-	-	-	.	.	.	.
COc1cc(C)ccc1OCC(=O)OCC(=O)c1[nH]c(C)c(C(C)=O)c1C	-	-	-	-	-	-	.	.	.	.
N#Cc1ccc(Cl)cc1NC(=O)CSc1cccc[n+]1[O-]	-	-	-	-	-	-	.	.	.	.
C=CCn1c(=O)/c(=C/c2ccc(Cl)cc2)s/c1=C(/C#N)c1nnc2n1CCCCC2	-	-	-	-	-	50	27	-	-	-
Clc1cccc(CNc2ccn3nc(-c4ccc(OCCN5CCOCC5)cc4)cc3n2)c1	-	.	.	.	-	69	44	71	23	-
CC(CCC(=O)O)C1CCC2C3CCC4C[C@H](O)CCC4(C)C3CC(=O)C12C (stereo partly drawn)	-	-	-	-	-	-	.	.	.	.
COc1ccccc1CC(=O)Nc1nc(-c2ccc(F)c(F)c2)cs1	-	-	-	-	-	51.1	22.2	-	-	-
COc1ccc(C(=O)OCC(=O)Nc2sccc2C(N)=O)cc1OC	-	-	-	-	-	64.2	29.7	-	-	-
CN(C(=O)COC(=O)/C=C/c1ccc(S(=O)(=O)N2CCc3ccccc32)cc1)C1CCS(=O)(=O)C1 (stereo not drawn)	-	-	-	-	-	101	-	-	-	-
SMILES	TAAR1 ag	OX1R antag-1	OX1R antag-2	CHO parental Ca	GalR3 antagonist	TAAR1 antag	nonsel antag count	TAAR1 antag conf	Ga16 ag counter	TAAR1 ag count
CSCCC(Nc1ncnc2ccc(Br)cc12)C(=O)O (stereo not drawn)	-	-	-	-	-	-	.	.	.	.
Cc1ccc(S(=O)(=O)NC2=C(N3CCN(Cc4ccccc4)CC3)C(=O)c3ccccc3C2=O)cc1	-	-	-	-	-	-	.	.	.	.
O=C1CN(C(=O)COC(=O)c2cc(Cl)ccc2[N+](=O)[O-])c2ccccc2N1	-	.	.	.	-	-	.	.	.	.
CCCCCCC(=O)N(O)C1CC(=O)N(c2ccc(Br)cc2)C1=O (stereo not drawn)	-	-	-	-	-	106	-	-	-	-
CN(C)c1nc(Nc2ccc(Cl)cc2)nc(OCC#N)n1	-	-	-	-	-	58.1	-	-	-	-
COc1ccc(CNC(C)CCc2ccccc2)cc1 (stereo not drawn)	-	-	-	-	-	-	.	.	.	.
COc1ccc(CCNC(=O)c2cc(-c3cc(Cl)ccc3O)n[nH]2)cc1OC	-	-	-	-	-	61	39	54	13	-
CC1CCc2cc(F)ccc2N1C(=O)CSc1nnc2c(n1)[nH]c1ccccc12 (stereo not drawn)	-	-	-	-	-	56.2	34.0	58.0	-	-
O=C(CSc1nnc(-c2ccc(Cl)cc2)n1-c1ccc(Cl)cc1)N/N=C/c1ccco1	-	-	-	-	-	78	27	54	-	-
O=C(CN(c1ccccc1)S(=O)(=O)c1ccccc1)NCCSc1nc2ccccc2s1	-	-	-	-	-	71.4	36.2	62.0	-	-
COc1ccc(S(=O)(=O)N2CCC(C(=O)NCCC(=O)NCc3ccccn3)CC2)cc1	-	.	.	.	-	-	.	.	.	.
